Bioassay records as filed in PubChem.
Hits are enriched below; roughly 3.7% of the tested compounds scored in any of these assays.
KCNK3 inh – human KCNK3 channel inhibition, primary screen | O14649 | CHO-KCNK3 thallium flux, FluxOR fluorescence; stronger effect = lower value | B-score at 10 µM | hit rate 0.84% among 340,000 | AID 602410;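 active means B-score under library mean minus 4 SD, starting fluorescence ratio at most library mean plus 5 SD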;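 further: more negative B-score means stronger inhibition of thallium flux through KCNK3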
KCNQ1 block – human KCNQ1 channel inhibition. P51787. CHO-K1 KCNQ1, FluxOR thallium flux fluorescence; stronger effect = higher value. B-score at 10 µM. hit rate 1.3% among 310,000;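 active means compounds whose thallium flux B-score, printed positive for inhibition, exceeds three library SD while starting fluorescence stays within three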;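 further: channel opened by potassium depolarization with thallium stimulus after 20 min compound exposure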
Target sequence (P51787 whole entry, looked up): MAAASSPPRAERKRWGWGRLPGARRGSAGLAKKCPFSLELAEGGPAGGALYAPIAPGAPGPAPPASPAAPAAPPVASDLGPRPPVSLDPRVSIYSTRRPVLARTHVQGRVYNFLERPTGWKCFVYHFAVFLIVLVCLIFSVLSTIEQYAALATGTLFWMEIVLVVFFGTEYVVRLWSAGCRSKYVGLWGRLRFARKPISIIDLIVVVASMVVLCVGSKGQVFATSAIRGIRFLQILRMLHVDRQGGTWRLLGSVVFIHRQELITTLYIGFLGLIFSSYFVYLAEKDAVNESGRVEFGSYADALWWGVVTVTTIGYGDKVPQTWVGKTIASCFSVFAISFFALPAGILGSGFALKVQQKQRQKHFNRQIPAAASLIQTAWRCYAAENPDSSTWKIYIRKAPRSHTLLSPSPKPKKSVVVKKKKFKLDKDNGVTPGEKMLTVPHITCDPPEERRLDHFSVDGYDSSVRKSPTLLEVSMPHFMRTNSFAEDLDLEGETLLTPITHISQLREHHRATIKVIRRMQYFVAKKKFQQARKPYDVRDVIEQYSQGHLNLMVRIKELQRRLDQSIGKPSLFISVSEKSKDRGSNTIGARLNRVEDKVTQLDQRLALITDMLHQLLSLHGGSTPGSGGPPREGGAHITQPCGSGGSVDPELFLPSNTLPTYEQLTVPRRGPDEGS
hERG protect – compounds protecting human hERG from proarrhythmic drug block; activation (rescue from dofetilide block), less the hit threshold, % at 10 µM; hit rate 0.51% among 310,000; AID 1511; Q12809; CHO-hERG, FluxOR thallium flux, dofetilide IC70 present;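 active means activation above the mean of controls blocked by dofetilide plus 5 SD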;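 further: thallium influx through hERG after potassium depolarization seen as dye fluorescence rise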
Kir21 block – inhibitors of mouse Kir2.1 inward-rectifier potassium channel; B-score at 10 µM; hit rate 0.85% among 310,000; AID 1672; P35561; HEK293-Kir2.1, FluxOR thallium flux fluorescence; stronger effect = lower value;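 active means fluorescence ratio B-score at or below minus 3 SD of library scores, with starting-brightness B-score within 2 SD, cut at about -4.2 in these data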;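 further: channel flux triggered by added potassium and thallium sulfate stimulus; B-score of peak minus minimum fluorescence over baseline after thallium stimulus; more negative B-score means stronger Kir2.1 block with less thallium influx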
KCNQ1 pot – human KCNQ1 channel potentiation or activation | CHO-K1 KCNQ1, thallium flux FluxOR fluorescence; stronger effect = higher value | B-score at 10 µM | AID 2648 | P51787 | hit rate 0.35% among 310,000;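 active means fluorescence ratio B-score, a plate-corrected score, at least three library SD, with initial intensity B-score within 5 SD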
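Assay system: CHO-K1 cells stably expressing KCNQ1; Medium: assay buffer with matched DMSO; Also added: K+/Tl+ depolarizing stimulus; Dosing: single dose; Timing: dye 90 min, compound 20 min, room temperature; Measured by: kinetic FluxOR thallium fluorescence, 10-s 1-Hz baseline, 110-s post-stimulus read; Read-out: peak-minus-minimum fluorescence over initial fluorescence, negative-control normalized, B-scored.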
KCNK9 block – inhibitors of human KCNK9 two-pore domain potassium channel | AID 488922 | Q9NPC2 | hit rate 1.2% among 310,000 | B-score at 10 µM | HEK293 KCNK9, FluxOR thallium flux fluorescence; stronger effect = lower value;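 active means ratio B-score over 3 SD below the library mean, with starting fluorescence within 5 SD of its mean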;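 further: negative B-score means less thallium flux so channel inhibition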
Active calls of the source: *; i = inactive; . = not tested or not shown.

SMILES | KCNK3 inh | KCNQ1 block | hERG protect | Kir21 block | KCNQ1 pot | KCNK9 block
O=C(NCc1ccccc1)c1cccc(NC(=O)C2CC2)c1 | i | . | . | . | . | .
CN1CCC(OC(=O)c2ccccc2)CC1 | i | i | -6 | 0.23 | i | i
Cc1c(NS(=O)(=O)c2cc(C(=O)NCc3ccco3)cc(Cl)c2Cl)c(=O)n(-c2ccccc2)n1C | i | i | -11 | -1.2 | i | i
CC(NS(=O)(=O)c1ccccc1)C(c1cccs1)N1CCN(c2ccccc2)CC1 (centres undefined) | i | i | -5 | 0.09 | i | i
CCc1ccc(N2CC(C(=O)Nc3ccc4c(c3)OCO4)CC2=O)cc1 (centres undefined) | i | . | . | . | . | .
CN1CCN(C(=O)c2cc3nc(-c4ccc(Cl)cc4)cc(C(F)(F)F)n3n2)CC1 | i | i | -6 | 3 | i | i
CC(=O)c1ccc(NC(=S)Nc2cccc3ccccc23)cc1 | i | i | -5 | 0.4 | i | i
O=c1[nH]c(C(Cl)(Cl)Cl)nc2ccc3ccccc3c12 | i | i | 5.1* | 0.06 | 25* | i
O=[N+]([O-])c1ccc(O)c(-c2nc(-c3ccccc3)c(-c3cccs3)[nH]2)c1 | i | i | -19 | 1.6 | i | i
Cc1cccc(NC(=O)CCc2c(C)nc3ncnn3c2C)n1 | i | i | 6.4* | -0.09 | i | i
CC(C)N(CCCNC(=O)c1ccc(CS(=O)(=O)c2c(Cl)cccc2Cl)o1)Cc1ccccc1 | i | i | -6 | 0.56 | i | i
CCOc1ccc(NC(=O)CCCN2C(=O)C(c3ccccc3)Oc3cccnc32)cc1 (centres undefined) | i | i | -6 | 0.39 | i | i
CC1CCN(CCCn2c(=S)[nH]c3ccccc3c2=O)CC1 | i | i | -6 | 1.9 | i | i
CCOc1ccccc1C(=O)NCC(=O)OCC(=O)c1c(N)n(C)c(=O)n(C)c1=O | i | . | . | . | . | .
O=C(c1ccc(N2CCOCC2)c([N+](=O)[O-])c1)N1CCCCC1 | i | i | -9 | 0.7 | i | i
O=C(Nc1ccccc1N1CCN(C(=O)c2ccc(Cl)cc2)CC1)c1ccc([N+](=O)[O-])o1 | -11* | i | -15 | -0.14 | i | i
O=C(COc1ccc(Br)cc1CNC1CCCCC1)NCCc1ccccc1 | i | 8* | -14 | -4.2 | i | i
Cc1nn(CC2CC2)c(=O)n1-c1ccc(F)cc1 | i | i | 0 | 0.51 | 10* | i
Cc1[nH]n2c(=O)cc(C(C)(C)C)nc2c1-c1ccccc1 | i | i | 8.6* | -1.5 | 15* | i
COc1ccc(S(=O)(=O)N2CCOC2CNC(=O)C(=O)NCc2ccc(F)cc2)cc1OC (centres undefined) | i | i | -6 | -0.02 | i | i
O=C(c1cccs1)N1N=C(c2ccccc2)CC1c1ccccc1 (centres undefined) | i | i | -5 | 0.41 | i | -7.2*
C/C(=N\NC(=O)CSCc1ccccc1Cl)c1cc(O)ccc1O | i | i | 4.7* | -2 | i | i
Cc1cc(C2=NNC(=NC3CC3)SC2)c(C)n1-c1c(C)n(C)n(-c2ccccc2)c1=O | i | i | -12 | -0.8 | i | i
COc1ccc([N+](=O)[O-])cc1NC(=O)C(C)OC(=O)Cn1[nH]c(=O)c2ccccc2c1=O (centres undefined) | i | i | -7 | 0.94 | i | i
O=C(CCNc1ccc(F)cc1)c1cccc([N+](=O)[O-])c1 | i | 6* | -18 | -1.3 | i | i
SMILES | KCNK3 inh | KCNQ1 block | hERG protect | Kir21 block | KCNQ1 pot | KCNK9 block
COc1ccc(CCNC(=O)CNCC2CCCCC2)cc1OC | i | i | -7 | 0.17 | i | i
NC(=O)C1CCCN(C(=O)c2ccc(-c3cccc(Cl)c3Cl)o2)C1 (centres undefined) | i | . | . | . | . | .
CCN(CC)c1ccc(C(=C2C=CC(=[N+](CC)CC)C=C2)c2ccc(N(CC)CC)cc2)cc1 | -12* | . | . | . | . | .
Cc1ccc2c(c1)C(=O)CC(c1ccc3c(c1)OCCO3)O2 (centres undefined) | i | i | -4 | 0.75 | i | i
Nc1c(-c2ccccc2Cl)cnn1-c1cccc([N+](=O)[O-])c1 | i | i | -12 | 1.1 | i | -7.6*
COc1ccccc1-c1c(C)oc2cc(OC(=O)c3ccco3)ccc2c1=O | i | i | -7 | -9.2* | i | i
CC1CCN(C(=O)CCC(=O)N2CC(C)Oc3ccccc32)CC1 (centres undefined) | i | i | -9 | 0.29 | i | i
Cc1ccc(C(=O)CSc2nc(-c3ccccc3)ccc2C#N)cc1 | i | i | -10 | -1.1 | i | i
CCOC(=O)N1CCN(C(=O)c2cn(CC)c3ccc(S(=O)(=O)N4CC(C)CC(C)C4)cc3c2=O)CC1 (centres undefined) | i | i | -4 | -1.4 | i | i
Cc1onc(-c2ccccc2)c1C(=O)NC(=S)Nc1sc2c(c1C#N)CCC(C)C2 (centres undefined) | i | i | 15* | -0.03 | 21* | i
CCCn1nc(C(=O)N2CCN(S(=O)(=O)c3ccc(C)c(C)c3)CC2)c2ccccc2c1=O | -9.5* | . | . | . | . | .
CCN(CC)CC#CCC(C)(c1ccccc1)c1ccccc1 | i | i | -8 | -8.9* | i | i
CC(C)CC(=O)NC(Nc1ccccc1F)C(Cl)(Cl)Cl (centres undefined) | i | i | -6 | -2.5 | i | i
CCOC(=O)c1c(CSc2ccsc2)n(C)c2cc(Br)c(O)c(CN(C)C)c12 | i | i | -17 | -7.1* | i | i
COC(=O)c1sc(NC(=O)c2ccco2)nc1C | i | i | -5 | -1.9 | i | i
COc1ccc(CNCCC(c2ccc(F)cc2)c2ccc(OC(C)C)cc2)cc1OC (centres undefined) | i | i | -17 | -9* | i | i
CCC(C(=O)Nc1cc(Cl)ccc1OC)c1ccccc1 (centres undefined) | i | i | -5 | -1.8 | i | -7.3*
Cc1cccc(NC(=O)c2n[nH]c([N+](=O)[O-])c2Br)c1C | i | 7* | -14 | -0.05 | i | i
COCCCNCCOCCOc1ccc(Cl)cc1C(C)(C)C | i | i | -13 | -6.2* | i | i
Cc1cc(C)c2c(=N)c3ccccc3n(CCCCCCCCn3c4ccccc4c(=N)c4c(C)cc(C)nc43)c2n1 | -10* | . | . | . | . | .
COc1cccc(OC)c1C(=O)OCc1c(-c2ccccc2)ncc2ccccc12 | i | . | . | . | . | .
c1ccc(CSc2nnnn2-c2cccc3ccccc23)nc1 | i | i | -8 | -7.4* | i | i
O=C(NCc1ccc(-c2nc3ccccc3s2)cc1)c1ccco1 | i | i | -7 | 0.5 | i | i
